Measurements reported in ChEMBL document CHEMBL1141070, “Synthesis and biological activity of flurbiprofen analogues as selective inhibitors of beta-amyloid(1)(-)(42) secretion” (J Med Chem, 2005).

Assays:
[1] = Area under curve after administration to rats at adose of 2.5 mg/kg orally; assay type: ADME, organism-based; design: dose 2.5 mg/kg, route oral; conditions: rat, in vivo, po
[2] = Area under curve after administration to rats at adose of 0.5 mg/kg intravenously; assay type: ADME, organism-based; design: dose 0.5 mg/kg, route intravenous; conditions: rat, in vivo, iv
[3] = target: Cytochrome P450 2C19 (Homo sapiens, UniProt P33261); experiment: Interaction with human cytochrome P450 isoform 2C19 expressed in baculovirus-insect cells; assay type: ADME
Chain of Cytochrome P450 2C19 (P33261 whole entry, canonical isoform): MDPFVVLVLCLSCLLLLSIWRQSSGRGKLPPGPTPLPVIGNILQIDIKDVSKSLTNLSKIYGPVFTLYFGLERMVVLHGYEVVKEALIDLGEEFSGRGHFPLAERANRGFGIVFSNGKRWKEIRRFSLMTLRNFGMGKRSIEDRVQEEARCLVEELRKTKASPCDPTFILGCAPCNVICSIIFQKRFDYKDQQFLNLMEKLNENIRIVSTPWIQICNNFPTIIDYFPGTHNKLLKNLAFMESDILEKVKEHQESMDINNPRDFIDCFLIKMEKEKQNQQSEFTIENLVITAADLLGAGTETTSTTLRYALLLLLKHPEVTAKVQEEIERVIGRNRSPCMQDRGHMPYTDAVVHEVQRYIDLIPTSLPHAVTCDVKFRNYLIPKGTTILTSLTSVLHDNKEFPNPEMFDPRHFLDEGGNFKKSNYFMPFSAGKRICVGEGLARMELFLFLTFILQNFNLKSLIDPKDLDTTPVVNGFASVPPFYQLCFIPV
In short: (§1)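 Microsomes from baculovirus-insect cells expressing human CYP1A2, 2C9, 2C19, 2D6 or 3A4. Compound serially diluted with an NADPH-regenerating mix (16.3 μM NADP+, 0.83 mM glucose-6-phosphate, 0.83 mM MgCl2, 0.4 U/mL G6PDH). Pre-warmed 10 min at 37 °C, then isoform-specific substrate added in 0.35 M potassium phosphate pH 7.4. Fluorometric read-out; IC50 by nonlinear regression.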

[4] = target: T1, Amyloid-beta precursor protein (Homo sapiens, UniProt P05067); experiment: Inhibitory concentration against beta-amyloid-42 (Abeta42) secretion was evaluated in human neuroglioma cells (H4-APP695NL); assay type: functional, cell-based
In short: (§2)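 H4-APP695NL human neuroglioma cells (APP695 Swedish K595N/M596L) seeded at 2 × 10^5/well and grown 24 h to confluence. Increasing compound concentrations added overnight; DMSO 1% as vehicle. Supernatant Aβ42 or Aβ40 measured by electrochemiluminescence immunoassay: biotinylated 4G8 plus C-terminus-specific rabbit antibodies, captured on streptavidin beads.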
Target sequence in this assay (P05067 18-770 limits assumed): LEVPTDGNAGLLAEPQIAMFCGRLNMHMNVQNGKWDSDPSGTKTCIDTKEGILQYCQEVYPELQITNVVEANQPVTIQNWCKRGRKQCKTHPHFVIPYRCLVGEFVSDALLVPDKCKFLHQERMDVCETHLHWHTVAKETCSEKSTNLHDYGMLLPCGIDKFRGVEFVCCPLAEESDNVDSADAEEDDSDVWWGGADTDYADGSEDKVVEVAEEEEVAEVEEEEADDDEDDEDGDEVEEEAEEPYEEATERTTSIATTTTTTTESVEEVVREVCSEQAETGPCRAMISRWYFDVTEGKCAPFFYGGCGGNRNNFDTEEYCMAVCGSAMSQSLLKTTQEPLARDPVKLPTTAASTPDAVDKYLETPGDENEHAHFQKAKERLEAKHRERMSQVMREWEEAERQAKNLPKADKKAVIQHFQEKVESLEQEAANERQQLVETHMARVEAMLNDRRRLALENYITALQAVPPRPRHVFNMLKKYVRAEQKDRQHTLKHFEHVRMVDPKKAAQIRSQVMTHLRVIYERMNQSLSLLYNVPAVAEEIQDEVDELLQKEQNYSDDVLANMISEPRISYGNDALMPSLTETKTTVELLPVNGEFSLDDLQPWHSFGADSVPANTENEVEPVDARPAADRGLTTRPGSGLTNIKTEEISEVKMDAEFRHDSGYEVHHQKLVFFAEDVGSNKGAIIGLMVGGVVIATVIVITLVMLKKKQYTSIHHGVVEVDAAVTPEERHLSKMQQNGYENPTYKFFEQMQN

[5] = Maximum time corresponding to maximum concentration after administration to rats at a dose of 0.5 mg/kg intravenously; assay type: ADME, organism-based; design: dose 0.5 mg/kg, route intravenous; conditions: rat, in vivo, iv
[6] = Maximal concentration in rats after 0.5 mg/kg intravenous dose; assay type: ADME, organism-based; design: dose 0.5 mg/kg, route intravenous; conditions: rat, in vivo
[7] = Total body clearance after administration to rats at a dose of 0.5 mg/kg intravenously; assay type: ADME, organism-based; design: dose 0.5 mg/kg, route intravenous; conditions: rat, in vivo, iv
[8] = target: T2, Prostaglandin G/H synthase 1 (Rattus norvegicus) (UniProt Q63921); experiment: Percent inhibition against cyclooxygenase-1 at 100 uM in rat blood
T2 sequence (whole entry): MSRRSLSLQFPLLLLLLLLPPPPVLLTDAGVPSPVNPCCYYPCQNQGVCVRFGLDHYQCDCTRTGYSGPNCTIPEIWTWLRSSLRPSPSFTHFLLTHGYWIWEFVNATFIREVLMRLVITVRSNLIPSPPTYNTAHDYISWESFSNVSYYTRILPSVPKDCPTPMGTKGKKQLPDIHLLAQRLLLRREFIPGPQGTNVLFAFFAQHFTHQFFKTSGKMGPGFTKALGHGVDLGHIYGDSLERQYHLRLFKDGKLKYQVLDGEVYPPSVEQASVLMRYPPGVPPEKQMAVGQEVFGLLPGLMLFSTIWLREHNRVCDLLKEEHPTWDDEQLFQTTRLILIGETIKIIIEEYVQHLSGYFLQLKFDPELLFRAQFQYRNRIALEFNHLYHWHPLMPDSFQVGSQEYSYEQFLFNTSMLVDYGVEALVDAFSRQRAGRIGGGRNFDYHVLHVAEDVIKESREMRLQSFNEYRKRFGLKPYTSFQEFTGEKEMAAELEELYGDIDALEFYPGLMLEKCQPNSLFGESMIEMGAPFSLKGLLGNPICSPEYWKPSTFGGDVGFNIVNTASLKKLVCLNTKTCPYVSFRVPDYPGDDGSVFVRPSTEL
In short: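 Fresh rat whole blood preincubated 1 h at 37 °C with compound (100 μM) or DMSO (0.3% final). Stimulated 30 min with A23187 calcium ionophore; plasma thromboxane B2 measured by radioimmunoassay.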

[9] = Maximum time corresponding to maximum concentration after administration to rats at a dose of 2.5 mg/kg orally; assay type: ADME, organism-based; design: dose 2.5 mg/kg, route oral; conditions: rat, in vivo, po
[10] = Elimination phase half-life after administration to rats at a dose of 2.5 mg/kg orally; assay type: ADME, organism-based; design: dose 2.5 mg/kg, route oral; conditions: rat, in vivo, po
[11] = Elimination phase half-life after administration to rats at a dose of 0.5 mg/kg intravenously; assay type: ADME, organism-based; design: dose 0.5 mg/kg, route intravenous; conditions: rat, in vivo, iv
[12] = Maximal concentration in rats after 2.5 mg/kg oral dose; assay type: ADME, organism-based; design: dose 2.5 mg/kg, route oral; conditions: rat, in vivo
[13] = system: Caco-2; experiment: Permeability in the Caco-2 cell; high absorption; assay type: ADME, cell-based; conditions: human
In short: (§3)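 Caco-2 monolayers on polycarbonate Transwell inserts, 2 h at 37 °C. Apical and basolateral solutions analysed by LC-MS/MS (SRM). Papp = Cb·Vb/(C0·A·t).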

[14] = target: T1, Amyloid-beta precursor protein; conditions: at 100 µM
Target sequence in this assay (P05067 whole entry): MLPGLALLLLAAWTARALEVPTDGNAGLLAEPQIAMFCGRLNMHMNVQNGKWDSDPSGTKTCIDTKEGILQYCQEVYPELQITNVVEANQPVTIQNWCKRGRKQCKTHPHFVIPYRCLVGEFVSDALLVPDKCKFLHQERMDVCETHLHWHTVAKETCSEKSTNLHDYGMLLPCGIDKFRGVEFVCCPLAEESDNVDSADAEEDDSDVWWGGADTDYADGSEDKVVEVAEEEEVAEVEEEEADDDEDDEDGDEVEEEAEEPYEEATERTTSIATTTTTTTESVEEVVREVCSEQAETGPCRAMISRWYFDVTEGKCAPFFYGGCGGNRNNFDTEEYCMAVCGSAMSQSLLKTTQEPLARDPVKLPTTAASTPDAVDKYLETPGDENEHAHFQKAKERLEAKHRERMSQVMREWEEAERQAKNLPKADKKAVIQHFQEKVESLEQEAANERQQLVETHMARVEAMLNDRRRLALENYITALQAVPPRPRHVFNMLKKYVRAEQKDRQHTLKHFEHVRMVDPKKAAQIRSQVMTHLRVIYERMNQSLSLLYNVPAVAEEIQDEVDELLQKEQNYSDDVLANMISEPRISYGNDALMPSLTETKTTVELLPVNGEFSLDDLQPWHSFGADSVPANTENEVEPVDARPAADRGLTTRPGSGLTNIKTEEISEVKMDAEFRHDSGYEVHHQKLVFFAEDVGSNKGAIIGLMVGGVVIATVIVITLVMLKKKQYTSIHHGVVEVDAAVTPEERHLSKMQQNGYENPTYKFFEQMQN

[15] = target: T1, Amyloid-beta precursor protein; experiment: Inhibition of A beta 40 peptide 100 um
Target sequence in this assay (P05067 whole entry): as above

[16] = Concentration ratio in cerebrospinal fluid and plasma; conditions: rat
[17] = In vivo steady state metabolic clearance of the compound; conditions: rat
[18] = Absolute oral bioavailability after administration to rats at a dose of 2.5 mg/kg orally; conditions: rat, in vivo
[19] = target: Cytochrome P450 2C9 (Homo sapiens, UniProt P11712); experiment: Interaction with human cytochrome P450 isoform 2C9 expressed in baculovirus-insect cells; assay type: ADME; in short: as §1
Chain of Cytochrome P450 2C9 (P11712 whole entry, canonical isoform): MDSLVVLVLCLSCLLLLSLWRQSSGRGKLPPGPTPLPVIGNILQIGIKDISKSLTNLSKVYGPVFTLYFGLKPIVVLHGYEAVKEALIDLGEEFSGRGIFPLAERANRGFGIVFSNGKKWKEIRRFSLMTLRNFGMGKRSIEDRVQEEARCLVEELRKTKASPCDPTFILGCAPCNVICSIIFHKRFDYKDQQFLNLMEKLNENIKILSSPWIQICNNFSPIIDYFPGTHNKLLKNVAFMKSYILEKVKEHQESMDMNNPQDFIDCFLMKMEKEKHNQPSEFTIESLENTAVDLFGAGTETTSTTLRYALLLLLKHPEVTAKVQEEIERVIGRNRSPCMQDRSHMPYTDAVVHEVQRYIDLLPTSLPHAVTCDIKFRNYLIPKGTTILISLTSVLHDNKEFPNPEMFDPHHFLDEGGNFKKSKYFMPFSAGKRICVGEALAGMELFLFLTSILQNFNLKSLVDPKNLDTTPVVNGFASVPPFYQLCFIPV

[20] = Area under curve after administration to rats at a dose of 2.5 mg/kg orally; assay type: ADME, organism-based; design: dose 2.5 mg/kg, route oral; conditions: rat, in vivo, po
[21] = Area under curve after administration to rats at a dose of 0.5 mg/kg intravenously; assay type: ADME, organism-based; design: dose 0.5 mg/kg, route intravenous; conditions: rat, in vivo, iv
[22] = Total body clearance after administration to rats at a dose of 0.5 mg/kg intravenously; conditions: rat, in vivo, iv
[23] = Absolute oral bioavailability after administration to rats at a dose of 2.5 mg/kg orally; conditions: rat, in vivo; remark: listed apart in the source
[24] = Intestinal drug absorption was estimated in vitro using human colon adenocarcinoma (Caco-2) cell monolayers; assay type: ADME; in short: as §3
[25] = target: T1, Amyloid-beta precursor protein; experiment: Concentration required to inhibit A beta 40 peptide 100 uM
Target sequence in this assay (P05067 whole entry): as the sequence (P05067 whole entry) above

[26] = target: T3, Cytochrome P450 1A2 (Homo sapiens, UniProt P05177); experiment: (§4) Interaction with human cytochrome P450 isoform 1A2 expressed in baculovirus-insect cells; assay type: ADME; in short: as §1
T3 sequence (P05177 whole entry): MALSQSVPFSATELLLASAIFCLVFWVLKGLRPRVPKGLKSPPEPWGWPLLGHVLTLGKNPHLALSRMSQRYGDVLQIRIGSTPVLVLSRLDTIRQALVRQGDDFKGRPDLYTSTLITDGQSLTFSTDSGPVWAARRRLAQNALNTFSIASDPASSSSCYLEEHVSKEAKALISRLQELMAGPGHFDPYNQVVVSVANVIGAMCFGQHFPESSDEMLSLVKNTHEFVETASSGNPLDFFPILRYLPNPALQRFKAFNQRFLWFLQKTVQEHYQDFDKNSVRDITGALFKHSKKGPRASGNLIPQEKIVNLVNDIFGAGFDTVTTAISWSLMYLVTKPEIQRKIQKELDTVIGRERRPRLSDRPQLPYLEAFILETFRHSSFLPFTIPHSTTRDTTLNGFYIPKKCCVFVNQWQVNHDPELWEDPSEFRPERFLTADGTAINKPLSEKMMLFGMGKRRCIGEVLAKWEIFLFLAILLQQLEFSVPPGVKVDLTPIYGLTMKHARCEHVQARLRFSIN

[27] = target: T4, Cytochrome P450 3A4 (Homo sapiens, UniProt P08684); experiment: (§5) Interaction with human cytochrome P450 isoform 3A4 expressed in baculovirus-insect cells; assay type: ADME; in short: as §1
T4 sequence (P08684 whole entry, canonical isoform): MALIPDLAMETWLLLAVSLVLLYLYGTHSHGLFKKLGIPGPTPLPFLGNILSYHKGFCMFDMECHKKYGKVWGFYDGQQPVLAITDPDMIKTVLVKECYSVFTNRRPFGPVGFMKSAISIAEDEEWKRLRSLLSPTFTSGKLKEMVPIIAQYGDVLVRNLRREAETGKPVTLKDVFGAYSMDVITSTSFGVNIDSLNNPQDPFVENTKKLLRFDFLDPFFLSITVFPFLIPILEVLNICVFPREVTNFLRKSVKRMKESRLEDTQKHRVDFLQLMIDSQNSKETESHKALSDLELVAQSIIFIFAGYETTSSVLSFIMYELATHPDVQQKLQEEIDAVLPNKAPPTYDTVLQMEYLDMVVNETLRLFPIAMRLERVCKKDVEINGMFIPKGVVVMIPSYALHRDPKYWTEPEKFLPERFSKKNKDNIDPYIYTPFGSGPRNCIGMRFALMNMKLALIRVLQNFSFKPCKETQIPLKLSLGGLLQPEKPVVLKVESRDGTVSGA

[28] = Concentration ratio in cerebrospinal fluid and plasma; LLOQ = lower limit of quantitation; conditions: rat
[29] = Intestinal drug absorption was estimated in vitro using human colon adenocarcinoma (Caco-2) cell monolayers; Range is 10-50 nm/s; assay type: ADME; in short: as §3
[30] = target: T1, Amyloid-beta precursor protein; experiment: Concentration required to inhibit A beta 40 peptide; in short: as §2
Target sequence in this assay (P05067 whole entry): as the sequence (P05067 whole entry) above

[31] = target: T5, CYP1A2 (Homo sapiens, UniProt P05177); experiment: Interaction with human cytochrome P450 isoform 1A2 expressed in baculovirus-insect cells at 100 uM; assay type: ADME; in short: as §1
T5 sequence (P05177 whole entry): T3 sequence (P05177 whole entry)

[32] = target: CYP2D6 (Homo sapiens, UniProt P10635); experiment: (§6) Interaction with human cytochrome P450 isoform 2D6 expressed in baculovirus-insect cells at 100 uM; assay type: ADME; in short: as §1
Chain of CYP2D6 (P10635 whole entry, canonical isoform): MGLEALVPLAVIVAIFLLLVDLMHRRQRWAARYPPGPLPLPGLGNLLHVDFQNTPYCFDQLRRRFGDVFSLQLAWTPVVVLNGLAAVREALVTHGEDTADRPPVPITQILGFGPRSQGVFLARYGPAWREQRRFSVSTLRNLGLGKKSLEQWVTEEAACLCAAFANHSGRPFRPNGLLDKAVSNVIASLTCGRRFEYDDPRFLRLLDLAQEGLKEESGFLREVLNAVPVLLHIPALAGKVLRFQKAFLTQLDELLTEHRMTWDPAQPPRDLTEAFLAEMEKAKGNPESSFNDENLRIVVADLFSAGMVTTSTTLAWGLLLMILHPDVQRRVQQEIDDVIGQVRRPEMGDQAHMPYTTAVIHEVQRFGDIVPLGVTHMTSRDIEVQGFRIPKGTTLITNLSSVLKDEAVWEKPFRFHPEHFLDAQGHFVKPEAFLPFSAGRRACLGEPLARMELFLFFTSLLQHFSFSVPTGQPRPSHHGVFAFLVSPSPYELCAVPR

[33] = target: T6, Cytochrome P450 2D6 (Homo sapiens, UniProt P10635); experiment: as §6; assay type: ADME; in short: as §1
T6 sequence (P10635 whole entry, canonical isoform): as above

[34] = target: CYP2C19 (Homo sapiens, UniProt P33261); experiment: Interaction with human cytochrome P450 isoform 2C19 expressed in baculovirus-insect cells at 100 uM; assay type: ADME; in short: as §1
Chain of CYP2C19 (P33261 whole entry, canonical isoform): as the sequence (P33261 whole entry, canonical isoform) above

[35] = target: T3, Cytochrome P450 1A2; experiment: as §4; assay type: ADME; remark: listed apart in the source
In short: (§7)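 Supersome microsomes from baculovirus-insect cells expressing human CYP1A2, 2C9, 2C19, 2D6 or 3A4 were used with isoform-specific fluorogenic substrates. Compounds were serially diluted with an NADP⁺/glucose-6-phosphate regenerating system in 0.35 M potassium phosphate, pH 7.4. Plates were prewarmed 10 min at 37 °C, reactions stopped with acetonitrile/Tris, and fluorescence read. IC50 was obtained by nonlinear regression.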

[36] = target: T6, Cytochrome P450 2D6; experiment: Interaction with human cytochrome P450 isoform 2D6 expressed in baculovirus-insect cells; assay type: ADME; in short: as §7
[37] = target: T4, Cytochrome P450 3A4; experiment: as §5; assay type: ADME; in short: as §7; remark: listed apart in the source

IC50 [3] [µM] | IC50 [4] [µM] | Cmax [6] [ng/mL] | inhibition [8] [%] | half-life [10] [min] | Cmax [12] [ng/mL] | inhibition [14] [%] | Ratio [16] [%] | Clearance [17] [mL/h] | IC50 [19] [µM] | Structure (SMILES) | also measured
71 | 111 | 14400 | < 1 | 1970 | 54900 | 55 | 1.8 | 0.52 | – | O=C(O)C1(c2ccc(-c3ccc(C(F)(F)F)cc3)c(F)c2)CC1 | AUC [1]: 2613 µg/h/mL; AUC [2]: 575 µg/h/mL; Tmax [5]: 4.8 min; Clearance [7]: 21.6 mL/day/kg; Tmax [9]: 4 h; half-life [11]: 2170 min; Absoption [13]: High; Inhibition [15]: 22%; bioavailability [18]: 90.9%
25 | 41 | 6100 | < 1 | 1240 | 16200 | 79 | – | 1.5 | 38 | O=C(O)C1(c2ccc(-c3ccc(Cl)c(Cl)c3)c(F)c2)CC1 | AUC [20]: 435 µg/h/mL; AUC [21]: 173 µg/h/mL; T1/2 [10]: 20.7 h; Absorption [13]: High; Clearance [22]: 2.9 mL/h/kg; bioavailability [23]: 50.2%
– | 41 | – | 20 | – | – | 76 | – | 148 | – | CC(C(=O)O)c1ccc(-c2ccc(OC3CCCCC3)cc2)c(F)c1 (stereo unspecified) | Papp [24]: > 5 ×10⁻⁶ cm/s; inhibition [25]: 25%; Inhibition [26]: > 50%; Inhibition [27]: > 50%; Ratio [28]: Below LLOQ
– | 21 | – | 18 | – | – | 79 | 1.5 | 174 | – | CC(C(=O)O)c1ccc(-c2ccc(C3CCCCC3)cc2)c(F)c1 (stereo unspecified) | Papp [29]: 5 ×10⁻⁶ cm/s; IC50 [30]: 46 µM; inhibition at 100 µM [31]: > 50%; inhibition at 100 µM [32]: > 50%; Inhibition [33]: > 50%; inhibition at 100 µM [34]: > 50%
33 | 11 | – | – | – | – | 97 | – | 134 | 15 | CC1(C)CC(Oc2ccc(-c3ccc(C4(C(=O)O)CC4)cc3F)cc2)CC(C)(C)C1 | IC50 [35]: 26 µM; IC50 [36]: 30 µM; IC50 [37]: 27 µM
